What all share (format): functional, cell-based
The subject of test [1] is HL-60. The test can be described thus: Antiproliferative activity against human HL60 cells after 72 hrs by MTT assay. To be noted: HL-60, 72 h. The gist of the method:
(§1)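 Leukemia cells (ATCC) grown in RPMI-1640 with 10% FCS, 2 mM glutamine, penicillin/streptomycin at 37 °C, 5% CO2. Seeded at 4 × 10^4 per well. Exposed 72 h to 1.25, 2.5, 5, 10 and 20 μg/mL (DMSO under 0.02%). MTT formazan dissolved in DMSO, read as OD570 − OD620. IC50 = concentration giving half the control absorbance. n = 4 wells per experiment, four separate experiments, ± SD.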
A general note: Tetrazolium assays rely on reduction of a dye to a coloured formazan, in cell work by metabolically active cells.

Test [2] deals with K562. The test is described as follows: Antiproliferative activity against human K562 cells after 72 hrs by MTT assay. As to conditions: K562, 72 h. The procedure, abridged:
as §1

In test [3] the test system is MOLT-4. The test can be described thus: Antiproliferative activity against human MOLT4 cells after 72 hrs by MTT assay. To be noted: MOLT-4, 72 h. The procedure, abridged:
as §1

Test [4] concerns CCRF-CEM. The test can be described thus: Antiproliferative activity against human CCRF-CEM cells after 72 hrs by MTT assay. The gist of the method:
as §1

Consider 19 compounds from ChEMBL document CHEMBL3994573, “Cytotoxic Lanostanoids from Poria cocos” (J Nat Prod, 2016).

In the case of `C=C(CC[C@@H](C(=O)O)[C@H]1[C@H](O)C[C@@]2(C)C3=CC[C@H]4C(C)(C)[C@H](O)CC[C@]4(C)C3=CC[C@]12C)C(C)C`, the half-maximal inhibitory concentration (IC50) in test [1], in test [2], in test [3] and in test [4] was > 40 µM throughout.

`COc1cccc2c1C(=O)c1c(O)c3c(c(O)c1C2=O)C[C@@](O)(C(=O)CO)C[C@@H]3O[C@H]1C[C@H](N)[C@H](O)[C@H](C)O1` [DOXORUBICIN]: the IC50 (as a rule, the point on the concentration scale where inhibition reaches its midpoint) in test [1] worked out at 0.01 µM; in test [2], 0.5 µM; in test [3], 0.01 µM; in test [4] it was 0.01 µM.

Turning to `C=C(CC[C@@H](C(=O)O)[C@H]1[C@H](O)C[C@@]2(C)C3=C(CC[C@]12C)[C@@]1(C)CC[C@H](O)C(C)(C)[C@@H]1CC3=O)C(C)C`, the half-inhibitory concentration (IC50) in test [1], in test [2], in test [3] and in test [4] was > 40 µM in each case.

Turning to `C=C(CC[C@@H](C(=O)O)[C@H]1[C@H](O)C[C@@]2(C)C3=CC[C@H]4C(C)(C)C(=O)CC[C@]4(C)C3=CC[C@]12C)C(C)C` [POLYPORENIC ACID B], the IC50 turned out to be 31.8 µM in test [1], 26.3 µM in test [2], 27.6 µM in test [3] and 25.5 µM in test [4].

As for `C=C(CC[C@@H](C(=O)O)[C@H]1[C@H](O)C[C@@]2(C)[C@]34C=C[C@@]5(OO3)C(C)(C)[C@@H](O)CC[C@]5(C)C4=CC[C@]12C)C(C)C`, the half-inhibitory concentration (IC50) in test [1], in test [2], in test [3] and in test [4] was > 40 µM in each case.

As for `C=C(C)C(=O)CC[C@@H](C(=O)O)[C@H]1[C@H](O)C[C@@]2(C)C3=C(CC[C@]12C)[C@@]1(C)CC[C@H](O)C(C)(C)[C@@H]1CC3`, the IC50 in test [1], in test [2], in test [3] and in test [4] was > 40 µM each time.

`C=C(CC[C@@H](C(=O)O)[C@H]1[C@H](O)C[C@@]2(C)C3=CC=C4C(C)(C)C(=O)CC[C@]4(C)C3=CC[C@]12C)C(C)C`: the half-maximal inhibitory concentration (IC50) in test [1], in test [2], in test [3] and in test [4] was > 40 µM in each case.

Take `C=C(CC[C@@H](C(=O)O)[C@H]1[C@H](O)C[C@@]2(C)[C@]34C=C[C@@]5(OO3)C(C)(C)[C@@H](OC(=O)CO)CC[C@]5(C)C4=CC[C@]12C)C(C)C`: the IC50 in test [1], in test [2], in test [3] and in test [4] was > 40 µM throughout.

Consider `C=C(CC[C@@H](C(=O)O)[C@H]1[C@H](O)C[C@@]2(C)C3=CC[C@@H](C(=C)C)[C@](C)(CCC(=O)O)C3=CC[C@]12C)C(C)C` [PORICOIC ACID A], for which the half-inhibitory concentration (IC50) in test [1], in test [2], in test [3] and in test [4] was > 40 µM throughout.

With `C=C(CC[C@@H](C(=O)O)[C@H]1[C@H](O)C[C@@]2(C)C3=C(CC[C@]12C)[C@@]1(C)CC[C@@H](O)C(C)(C)[C@@H]1CC3=O)C(C)C`, the IC50 in test [1], in test [2], in test [3] and in test [4] was > 40 µM throughout.

For the compound `CC(C)=CCC[C@@H](C(=O)O)[C@H]1[C@H](O)C[C@@]2(C)C3=C(CC[C@]12C)[C@@]1(C)CC[C@H](O)C(C)(C)[C@@H]1CC3`, the half-maximal inhibitory concentration (IC50) in test [1], in test [2], in test [3] and in test [4] was > 40 µM in each case.

Regarding `CC(C)C(=O)CC[C@@H](C(=O)O)[C@H]1[C@H](O)C[C@@]2(C)C3=CC[C@H]4C(C)(C)[C@H](O)CC[C@]4(C)C3=CC[C@]12C`, the half-maximal inhibitory concentration (IC50) in test [1], in test [2], in test [3] and in test [4] was > 40 µM throughout.

In the case of `CC(C)=CCC[C@@H](C(=O)O)[C@H]1CC[C@@]2(C)C3=CC[C@H]4C(C)(C)[C@@H](O)CC[C@]4(C)C3=CC[C@]12C` [DEHYDROTRAMETENOLIC ACID], the 50% inhibitory concentration (IC50) in test [1] is 20 µM; in test [2], 14.8 µM; in test [3] it was 16.2 µM; in test [4] it was 13.1 µM.

For `CC(C)=CCC[C@@H](C(=O)O)[C@H]1[C@H](O)C[C@@]2(C)C3=CC[C@H]4C(C)(C)[C@@H](O)CC[C@]4(C)C3=CC[C@]12C`, the IC50 in test [1], in test [2], in test [3] and in test [4] was > 40 µM each time.

In the case of `CC(C)C(=O)CC[C@@H](C(=O)O)[C@H]1[C@H](O)C[C@@]2(C)C3=CC[C@H]4C(C)(C)[C@@H](O)CC[C@]4(C)C3=CC[C@]12C`, the IC50 in test [1], in test [2], in test [3] and in test [4] was > 40 µM each time.

As to `C=C(CC[C@@H](C(=O)O)[C@H]1[C@H](O)C[C@@]2(C)C3=CC[C@H]4C(C)(C)[C@@H](OC(C)=O)CC[C@]4(C)C3=CC[C@]12C)C(C)C`, the IC50 in test [1] was 7.3 µM; in test [2] it was 18.6 µM; in test [3], 13.8 µM; in test [4] it was 2.7 µM.

With `C=C(CC[C@@H](C(=O)O)[C@H]1[C@H](O)C[C@@]2(C)C3=CCC4[C@](C)(CC[C@H](O)[C@]4(C)CO)C3=CC[C@]12C)C(C)C` (stereo partly specified), the 50% inhibitory concentration (IC50) in test [1], in test [2], in test [3] and in test [4] was > 40 µM each time.

For the compound `C=C(CC[C@@H](C(=O)O)[C@H]1[C@H](O)C[C@@]2(C)C3=CC[C@H]4C(C)(C)[C@@H](O)CC[C@]4(C)C3=CC[C@]12C)C(C)C` [DEHYDROTUMULOSIC ACID], the IC50 in test [1], in test [2], in test [3] and in test [4] was > 40 µM in each case.

As to `C=C(CC[C@@H](C(=O)O)[C@H]1CC[C@@]2(C)C3=CC[C@H]4C(C)(C)[C@@H](O)CC[C@]4(C)C3=CC[C@]12C)C(C)C` [DEHYDROEBURICOIC ACID], the IC50 stood at 6 µM in test [1], 25.6 µM in test [2], 14.3 µM in test [3] and 6.3 µM in test [4].
